Compounds with a hit are over-represented: about 9.6% of the library has one in this group of screens.
BaF3 parental: parental Ba/F3 viability inhibition as JAK2V617F counter-screen; CellTiter-Glo ATP luminescence; inhibition, % at 5.6 µM; actives 1.1% (n = 220,000); AID 1486;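 active means inhibition above a per-campaign cutoff, the mean inhibition of all tested compounds plus 3 SD, cut at about 27% in these data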
Ba/F3 V617F tox: loss of viability in JAK2V617F-driven Ba/F3 cells; Ba/F3 EpoR-JAK2V617F viability, ATP luminescence; inhibition, % at 5.6 µM; actives 1.1% (n = 220,000); AID 1446;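 active means inhibition above the campaign mean plus 3 SD over all tested compounds, cut at about 24% in these data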;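 further: cytokine-independent growth of Ba/F3 cells driven by EpoR plus mutant JAK2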
L major viab: reduces viability of Leishmania major promastigotes | resazurin fluorescence viability | actives 9% (n = 200,000) | inhibition, % at 10 µM | AID 1063; in the data active means inhibition above about 50%;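 further: promastigotes grown with compound for 44 hours at 28 °C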
APP 5UTR inh: APP translation inhibition. actives 0.82% (n = 190,000). SH-SY5Y APP 5'UTR-luciferase reporter, luminescence. inhibition, % at 2 µM;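 active means inhibition above a set limit, derived from the sample mean plus 3 SD, cut at about 45% in these data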
MT stabilize HCS: microtubule stabilizers in HeLa cells | HeLa tubulin immunostaining HCS, 24 h; share of cells brighter than vehicle mean+2SD | % tubulin-high responders, % at 10 µM | actives 0.83% (n = 200,000) | AID 2205;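 active means plate Z-score above 3 for both tubulin-high and condensed-nucleus cell shares, with cell loss under 80%, at 10 µM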;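 further: anti alpha tubulin signal scored within the nucleus-defined area of each cell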
b-catenin transl: beta-catenin nuclear translocation modulation; HeLa beta-catenin nuclear translocation, immunofluorescence imaging; nuclear translocation activity, % at 5 µM; actives 0.3% (n = 190,000);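 active means nuclear translocation activity above 50% at 5 µM, with a well cell count of 50 or more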;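 further: per-cell ratio of nuclear to cytoplasmic median beta-catenin stain intensity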
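Test system: human HeLa cells, native beta-catenin. Compound dosing: 5 µM primary single dose, 0.1% DMSO, 0.02–20 µM confirmation series. Incubation: compound exposure 24 h at 37°C. Detection: beta-catenin immunostaining with DAPI counterstain, 20x imaging, 6 fields/well. Read-out basis: Nuclear/cytoplasmic beta-catenin signal ratio, % activation.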
Of the large screens only hits and unclear results are named; the others gave an inactive call.

CC(C)(C)NCc1cc(Br)ccc1OCc1cccs1	none
Cn1c(=O)c2c(nc(NCCCN3CCOCC3)n2Cc2ccc(Cl)cc2)n(C)c1=O	L major viab 58
Cc1ccccc1Cn1nc(C)c(NC(=O)c2cc3nc(-c4ccco4)cc(C(F)(F)F)n3n2)c1C	none
CC[C@@H]1C=C(C)C[C@H](C)C[C@H](OC)[C@H]2O[C@@](O)(C(=O)C(=O)N3CCCC[C@H]3C(=O)O[C@H](/C(C)=C/[C@@H]3CC[C@@H](O)[C@H](OC)C3)[C@H](C)[C@@H](O)CC1=O)[C@H](C)C[C@@H]2OC	L major viab 90.0
O=C(/C=C/c1ccc(S(=O)(=O)N2CCOCC2)cc1)NCc1ccccc1Cl	L major viab 80
CCS(=O)(=O)c1ccc(O)c(NC(=O)Nc2ccc(C(C)(C)C)cc2)c1	none (no result: L major viab, APP 5UTR inh, MT stabilize HCS)
CN(C)CCCNC(=O)/C(=C\c1ccc(-c2cccc([N+](=O)[O-])c2)o1)NC(=O)c1ccccc1	none
CC(=O)C1C(=O)c2c(cccc2[N+](=O)[O-])C1=Nc1cccc(Cl)c1 (centres undefined)	none (no result: L major viab, APP 5UTR inh, MT stabilize HCS)
c1ccc(Cn2nnc(CNc3ccccc3)c2-c2c(CNc3ccccc3)nnn2Cc2ccccc2)cc1	none (no result: BaF3 parental, Ba/F3 V617F tox, L major viab, APP 5UTR inh, MT stabilize HCS)
Cn1c(-c2c(N)n(CCCc3ccccc3)c3nc4ccccc4nc23)nc2ccccc21	L major viab 98
Cc1ccc(NC(=O)OCc2ccccc2S(C)=O)cc1 (centres undefined)	none
O=C1OC(c2ccc(F)cc2)=C/C1=C\c1ccc([N+](=O)[O-])o1	L major viab 100
CCC(C)(C)n1nnnc1C(c1cccc(C#N)c1)N1CCN(c2cccc(C)c2C)CC1 (centres undefined)	L major viab 76
CCc1ccc(C2=NN(c3ccc(S(N)(=O)=O)cc3)C(c3ccc(F)cc3)C2)cc1 (centres undefined)	L major viab 78
CC(C)c1cc(C(N)=O)c(NC(=O)c2cccc(COc3ccc(Cl)cc3)c2)s1	L major viab 96.4
Cc1ccc(C2CCN(C(=S)NC(C)C)C2)cc1 (centres undefined)	none
Cc1cc2cc(CCNC(=O)c3cccc([N+](=O)[O-])c3)c(=O)[nH]c2cc1C	none
CC1=CCC2C(=O)N(CCc3c[nH]c4ccccc34)C(=O)C2C1 (centres undefined)	L major viab 98
S=C(Nc1ccccc1Cl)N(Cc1ccccc1)Cc1cccnc1	L major viab 91
CCc1cccc(CC)c1NC(=O)c1cc(CN2C(=O)c3ccccc3C2=O)ccc1OC	L major viab 88.1 (no result: b-catenin transl)
NC(=O)COC(=O)c1ccc(Cl)c(S(=O)(=O)N2CCN(c3ccc(F)cc3)CC2)c1	none
S=C(c1ccc(-c2cc(Cl)ccc2Cl)o1)N1CCOCC1	none
CCOC(=O)C1(CCOc2ccccc2)CCN(Cc2ccc(C)o2)CC1	L major viab 73.5
O=C1C2CC=C(Cl)CC2C(=O)N1CCc1c[nH]c2ccccc12 (centres undefined)	none
O=C(COc1ccccc1-c1ccccc1)c1ccccc1	none
CCOC(=O)C1CCN(C(=O)c2c(C)oc3c2C(=O)c2ccccc2C3=O)CC1	L major viab 100 (no result: b-catenin transl)
Cc1c(NS(=O)(=O)c2ccc3c(c2)Cc2ccccc2-3)c(=O)n(-c2ccccc2)n1C	none
O=[N+]([O-])c1cc(O)c2ncccc2c1	L major viab 100
COc1cccc(C2CC(c3cccs3)=NN2C(=O)CSc2nc3ccccc3s2)c1OC (centres undefined)	none
O=C(Nc1ccc2snnc2c1)N1CCSCC1	none
Cc1cc(/C=C(\C#N)C(=O)NCc2ccco2)c(C)n1C1CCCC1	L major viab 72
CCCCNCCOCCOc1ccc(F)cc1	L major viab 92.5
CCOC(=O)c1cc(-c2ccccc2)n(CCC(=O)N2CCN(c3ccccn3)CC2)c1C	none
COc1ccc([N+](=O)[O-])cc1/C=N/Nc1nc(N2CCCCC2)nc(N2CCCCC2)n1	none
O=C(Nc1cccc(S(=O)(=O)N2CCOCC2)c1)c1ccc(N2CCOCC2)c([N+](=O)[O-])c1	none
C=CCOC(=O)C1=C(C)NC(=O)NC1C1CC=CCC1 (centres undefined)	none
O=C(Nc1ccccc1)N1CCN(c2cccc(C(F)(F)F)c2)CC1	L major viab 90 (no result: APP 5UTR inh)
CC(C)n1cnc2c(=S)nc[nH]c21	none (no result: L major viab, APP 5UTR inh, MT stabilize HCS)
CCN(CC)c1ccc(/C=C(/C#N)c2nc3ccccc3[nH]2)c(OC(C)C)c1	L major viab 98, MT stabilize HCS 60 (no result: b-catenin transl)
Cc1cc(OCC(O)CN)ccc1Cl (centres undefined)	L major viab 92
Cc1noc(C)c1COc1cccc(C(=O)Oc2ccc3c(c2)OCO3)c1	none
Cc1ccc(N2C(=O)C3C4C=CC(CNC(=S)N5CCN(c6ccccc6)CC5)(O4)C3C2=O)cc1 (centres undefined)	none
COc1ccccc1OCC(=O)/C=C1/N(C)c2ccccc2C1(C)C	L major viab 56.7
C=CCCC1(C)C(=O)N(c2ccccc2)c2ccccc21 (centres undefined)	MT stabilize HCS 19 (no result: b-catenin transl)
COc1ccc(NC(=O)N[C@@H](CCSC)C(=O)O)cc1Cl	none
CCCN1C2CCCC1CC(NC(=O)c1ccccc1)C2 (centres undefined)	none
COc1ccc(C(=O)NNc2ccccc2)cc1OC	L major viab 56
Cc1ccnc(N2CCC(C(=O)Nc3ccc4c(c3)OCCO4)CC2)n1	none
O=Cc1cccn1-c1nccc(-c2ccco2)n1	none
CC(C)CCN(C(=O)COc1ccc(C#N)cc1)c1c(N)n(Cc2ccccc2)c(=O)[nH]c1=O	none
O=S(=O)(c1ccc(OCC(O)CN2CCc3ccccc3C2)cc1)N1CCOCC1 (centres undefined)	L major viab 62 (no result: b-catenin transl)
CCN1CCN(CCOc2cccc(Cl)c2Cl)CC1	L major viab 86
COCCSc1nc2sc3c(c2c(=O)n1-c1ccccc1)CCN(C)C3	L major viab 100 (no result: b-catenin transl)
Cc1[nH]c2ccccc2c1C(=O)C(=O)N1CCCc2ccccc21	none
CCC(c1nnnn1CCc1ccccc1)N(Cc1ccco1)Cc1cc2c(C)ccc(C)c2[nH]c1=O (centres undefined)	L major viab 87
O=S(=O)(c1ccc(Nc2ccc(-c3ccc4c(c3)OCCO4)nn2)cc1)N1CCCC1	MT stabilize HCS 12 (no result: b-catenin transl)
O=C(c1ccc(Cl)cc1)c1ccc(OCC(O)CN2CCOCC2)cc1 (centres undefined)	L major viab 63 (no result: b-catenin transl)
CCN1CCCC1CNCc1cccc(OC)c1OCc1ccccc1 (centres undefined)	L major viab 85
COCC(=O)N1CCN(c2cccc(C(F)(F)F)c2)CC1	none

High-throughput results deposited in PubChem BioAssay by several laboratories.
